An excerpt weighted towards active compounds, which were near 1.8% of everything screened.
HSV augment: increases HSV replication in cells; HSV replication augmentation in cells, fold increase; maximum fold increase; 0.005% of 220,000 active; AID 1956; in the data active = maximum fold increase above about 1.5; inconclusive = no clear call, values can overlap the other calls; tested in PC3 cells
zVAD death inh: blocks zVAD induced death of L929 cells. viability rescue, % at 10 µM. L929 zVAD necroptosis rescue, ATP luminescence, 24 h; with zVAD 60 µM. 0.38% of 220,000 active;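 active = activation, scaled between plate controls, above about 75%, limit read from the data; inactive = activation under that limit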
Autophagy mod: alters autophagy in cells; MEF GFP-LC3 puncta imaging; test concentration mostly 10 µM; calls only at 10 µM (by protocol); 0.98% of 190,000 active; AID 463193;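 active = percentage of spot-positive cells more than 3 SD above its plate mean, without a fluorescence outlier flag or 80% toxicity; inconclusive = no clear call, values can overlap the other calls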
Furin inh: human furin inhibition; P09958; purified furin, fluorogenic substrate cleavage; inhibition, % at 20 µM or 30 µM; 0.061% of 220,000 active; AID 463115; in the data active = inhibition above about 25%
Target sequence (P09958 108-714 limits assumed): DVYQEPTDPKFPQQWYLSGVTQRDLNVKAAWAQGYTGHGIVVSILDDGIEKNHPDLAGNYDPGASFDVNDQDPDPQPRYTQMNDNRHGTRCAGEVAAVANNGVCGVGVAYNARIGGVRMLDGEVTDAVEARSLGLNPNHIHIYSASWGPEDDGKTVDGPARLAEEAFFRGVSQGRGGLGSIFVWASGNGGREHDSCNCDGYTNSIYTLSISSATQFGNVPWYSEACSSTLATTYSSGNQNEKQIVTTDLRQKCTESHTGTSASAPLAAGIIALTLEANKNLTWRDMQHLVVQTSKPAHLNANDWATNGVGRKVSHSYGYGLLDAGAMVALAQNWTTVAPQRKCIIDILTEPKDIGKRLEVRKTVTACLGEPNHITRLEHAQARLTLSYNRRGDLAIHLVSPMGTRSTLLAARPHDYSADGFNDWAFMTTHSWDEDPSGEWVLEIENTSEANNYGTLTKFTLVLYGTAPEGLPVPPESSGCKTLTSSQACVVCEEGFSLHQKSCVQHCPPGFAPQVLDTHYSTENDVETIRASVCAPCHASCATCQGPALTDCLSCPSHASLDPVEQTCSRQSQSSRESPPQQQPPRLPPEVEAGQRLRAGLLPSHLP
TNF necrop inh: inhibitors of TNF-alpha induced necroptosis in Jurkat FADD-/- cells | Jurkat FADD-/- TNF necroptosis rescue, ATP luminescence, 24 h; 0 = TNF only, 100 = no-TNF cells | activation (protection from cell death), % at 10 µM | 0.068% of 220,000 active | AID 463075;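 active = activation, meaning protection from cell death, of at least 50% relative to plate controls; inactive = activation below 50%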;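 also: necroptosis triggered by 40 ng/mL TNF-alpha added together with compound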
Dynein cargo inh: blocks dynein driven cargo transport along microtubules. 3617.4 mouse cells, GR-EGFP nuclear translocation imaging; test concentration mostly 20 µM; stimulated with dexamethasone, 1 µM; hits give low values. z-score, hits read low. 0.47% of 220,000 active. AID 1381;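 active = plate z-score of nuclear minus cytoplasmic receptor signal below a set negative limit, without overly bright fluorescence or cell loss, cut at about -3.5 in these data, passing the limit was not always enough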;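 also: z-score of nuclear minus cytoplasmic ring GR-EGFP intensity difference per well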
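Buffer or medium – tet-free medium with charcoal-stripped serum · Signal – automated 10x imaging of fixed Hoechst-stained cells · Also added – dexamethasone agonist, 1.0 µM final, for 30 min · Incubation – induction 48 h, compound 1 h, agonist 30 min · Read-out – GR-EGFP nuclear translocation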
Dynein confirm: dynein cargo transport inhibition, confirmation; calls only at 20 µM; AID 463116; shares compounds with Dynein cargo inh; 3617.4 GR-EGFP nuclear translocation imaging, dexamethasone-induced; 69% of 1,000 active;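 active = inhibition of receptor movement into the nucleus at or above a set limit in both runs, with normal cell brightness and cell count; inconclusive = limit reached in only one run, brightness and count normal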;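 also: dexamethasone at 1 µM final in well for 30 min; nuclear minus cytoplasmic GR-EGFP mean intensity difference in channel 2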
Large screens that a line does not name were inactive (follow-up assays come after a bar, where shown).

CC1(C)CC(NC(=S)Nc2ccc([N+](=O)[O-])cc2)CC(C)(C)N1	none
Cc1ccc(Cn2c(=N)n(CC(=O)c3ccc([N+](=O)[O-])cc3)c3ccccc32)cc1	none
Cc1ccc(S(=O)(=O)NCCNC(=O)N2CCOCC2)cc1	none
CCCCCCC(=O)N(O)C1CC(=O)N(c2ccc(F)cc2)C1=O (stereo not given)	Dynein cargo inh -4.75 (no result: Autophagy mod) | Dynein confirm active
Cn1ncc(S(=O)(=O)Cc2ccccc2)c(Cl)c1=O	Dynein cargo inh -5.21 (no result: Autophagy mod) | Dynein confirm active
CC1(C)Cc2nc3sc4c(SCC(=O)O)ncnc4c3cc2CO1	none (no result: Autophagy mod)
Cc1ccc(NC(=O)CN(C)C(=O)Cn2ncc(Cl)c(Cl)c2=O)cc1	Dynein cargo inh -6.33 | Dynein confirm active
O=C(COC(=O)c1cccc(O)c1)Nc1ccc(OC(F)F)cc1	none
O=c1c2nnn(Cc3ccc(Cl)cc3)c2ncn1Cc1ccc(F)cc1	none
CCOC(=O)c1ccc(NC(=O)c2ccc(NS(C)(=O)=O)cc2)cc1	none
O=C(CCS(=O)(=O)c1ccc(Br)s1)Nc1ccccc1Br	none
CCCCn1cnc2c(cnn2-c2ccc(F)cc2)c1=O	none
O=C(CN1CCOCC1)Nc1ccc([N+](=O)[O-])cc1Br	none
COCCN(C(=O)CCl)C(C(=O)NC1CCCCC1)c1ccccc1C (stereo not given)	Dynein cargo inh -4.4 | Dynein confirm active
O=c1c(Cl)c(Cl)cnn1Cc1ccc(F)cc1	Dynein cargo inh -4.9 | Dynein confirm active
CC(C)(C)C(=O)/C(=C/c1ccncc1)n1cncn1	Dynein cargo inh -5.13 | Dynein confirm active
CCC1CCC(C(=O)NNC(=O)c2cc(-c3ccco3)[nH]n2)CC1 (stereo not given)	none
Cc1ccc(/C=C/C(=O)Nc2ccc(Oc3ccccc3)cc2)o1	Dynein cargo inh -3.61 | Dynein confirm inactive
CC(=O)c1c(C)n(-c2ccccc2)c2ccc(OCC(N)=O)cc12	none
COc1ccc(CN(CCC(c2ccccc2)c2ccc(OC(C)C)cc2)C(=O)CCl)cc1OC (stereo not given)	Dynein cargo inh -6.9 | Dynein confirm active
CCCCN(CCCC)C(=S)NC(=O)c1ccccc1Cl	none
CCN(C(=O)COC(=O)c1nn(-c2ccccc2)c(=O)c2ccccc12)C1CCS(=O)(=O)C1 (stereo not given)	none (no result: Autophagy mod)
CCCCCCC(=O)N(O)C1CC(=O)N(c2ccc(Br)cc2)C1=O (stereo not given)	none
CC1(C)COC(/C=C/c2ccc([N+](=O)[O-])cc2)=N1	Dynein cargo inh -4.14 (no result: HSV augment) | Dynein confirm active
O=C(Cn1ncc(Cl)c(Cl)c1=O)c1ccc(Cl)cc1	Dynein cargo inh -3.99 (no result: HSV augment) | Dynein confirm inactive
N#Cc1ccccc1Cn1cc(/C=C/[N+](=O)[O-])c2ccccc21	Dynein cargo inh -4.67 | Dynein confirm active
Cc1ccc(NC(=O)c2cc(N3C(=O)C=CC3=O)ccc2N2CCOCC2)cc1	Dynein cargo inh -4.87 | Dynein confirm active
COc1ccc(C(=O)/C=C/C(=O)N(CC(=O)NCCC(C)C)Cc2cccs2)c(O)c1	Dynein cargo inh -6.14 | Dynein confirm active
O=C(/C=C/c1ccccc1)/C=C/c1ccccc1	Dynein cargo inh -7.02 | Dynein confirm active
Cc1c(NC(=O)C(C)n2cc([N+](=O)[O-])cn2)c(=O)n(-c2ccccc2)n1C (stereo not given)	none
COc1ccc(C(=O)/C=C/C(=O)N(CC(=O)NC2CCCCC2)Cc2ccc(F)cc2)c(O)c1	Dynein cargo inh -4.54 | Dynein confirm active
COCCNC(=O)CN(Cc1cccs1)C(=O)CCC(=O)Nc1nccs1	none
COc1ccc2c(c1)c1nc3ccccc3nc1n2CCCN1C(=O)c2ccccc2C1=O	none
O=[N+]([O-])c1c(NCc2ccccc2)cc(N2CCc3ccccc3C2)c2nonc12	none
CC(NC(=O)/C=C/c1ccco1)c1nc2ccccc2n1Cc1ccccc1F (stereo not given)	none
CS(=O)(=O)c1ccc2nc(NC(=O)c3ccc(NS(=O)(=O)c4cccc([N+](=O)[O-])c4)cc3)sc2c1	none (no result: Autophagy mod)
CCOC(=O)c1c(NC(=O)/C=C\C(=O)O)sc(C)c1-c1ccccc1	Dynein cargo inh -3.52 | Dynein confirm active
CCNc1ccc2noc3c2c1C(=O)c1ccccc1-3	none (no result: HSV augment)
O=C(c1ccccc1)c1ccccc1N1C(=O)C=CC1=O	Dynein cargo inh -4.41 (no result: Autophagy mod) | Dynein confirm active
CCOC(=O)C(NC(=O)c1cccc(Cl)c1)(Nc1sc2c(c1C(N)=O)CCC2)C(F)(F)F (stereo not given)	HSV augment inconclusive, Dynein cargo inh -4.49 | Dynein confirm active
O=C(O)c1cc2ccccc2c2cc(Br)ccc12	none (no result: Autophagy mod)
Cc1sc(NC(=O)CCl)c(C(=O)c2ccccc2)c1C	Dynein cargo inh -3.75 | Dynein confirm active
Cc1cc(C(=O)CCl)c(C)n1-c1cccc(S(=O)(=O)N2CCOCC2)c1	Dynein cargo inh -5.28 | Dynein confirm active
NC(=O)/C=C/C(=O)Nc1ccc(Cl)cc1	Dynein cargo inh -3.68 | Dynein confirm inactive
CC1(C)CC2(CCO1)C(Nc1ccccc1)=NC(=S)N2CC(N)=O (stereo not given)	none (no result: Autophagy mod)
C=CCn1c(C)cc(C(=O)Cn2ncc(Cl)c(Cl)c2=O)c1C	Dynein cargo inh -4.58 | Dynein confirm active
C/C(CC1CC(C)OC1=O)=N\NC(N)=S (stereo not given)	none
CCN(CC)c1ccc(/C=C/c2cc(-c3ccccc3)c3ccccc3n2)cc1	HSV augment inconclusive (no result: Autophagy mod) | Dynein confirm inactive
O=C(CSC1=Nc2ccccc2C2CC=NN12)Nc1ccc2c(c1)OCO2 (stereo not given)	Dynein cargo inh -3.65 | Dynein confirm active
C=CCc1ccc(OCCOCCNCCOC)c(OC)c1	none
N#CC(C#N)=C1C=C2C=C(N3CCCCC3)CCC2CC1 (stereo not given)	HSV augment inconclusive, Autophagy mod inconclusive, Dynein cargo inh -7.32 | Dynein confirm active
CC(C)(C)C(=O)Cn1ncc(Cl)c(Cl)c1=O	Autophagy mod active, Dynein cargo inh -6.09 | Dynein confirm active
Cc1ccc(C(=O)C2=C(O)C(=O)N(CCN3CCOCC3)C2c2ccccn2)o1 (stereo not given)	none
CN(C)c1nnnn1-c1ccc(OC(F)(F)F)cc1	none (no result: HSV augment)
CCCCN(C)C1=CC2=CC(=C(C#N)C#N)CCC2CC1 (stereo not given)	HSV augment inconclusive, Autophagy mod inconclusive, Dynein cargo inh -8.14 | Dynein confirm active
Cn1cccc1Cc1nnc(SCC(=O)Nc2ccc(F)cc2)n1-c1ccc(F)cc1	none (no result: Autophagy mod)
COc1ccc(S(=O)(=O)N(C)CC(=O)Nc2ccc3c(c2)OCO3)cc1	none
Cn1cc(Br)c(C(=O)n2cc(Br)cn2)n1	none
S=C(Nc1ccccc1)c1nc2ccccc2s1	none
COc1ccc(S(=O)(=O)CCC(=O)Nc2cccc(OC)c2)cc1	none
CCOC(=O)C1(Cc2ccc(OC)cc2)CCN(C(=O)c2ccoc2C)CC1	none

Source: PubChem BioAssay (several laboratories)
